Compound activity: PubChem BioAssay, several laboratories
WT yeast gro inh = growth inhibition of WT yeast, mitochondrial fusion screen; mitochondrial fusion phenotypic screen, WT strain; inhibition, % at 10 µM; hit rate 2.1% among 190,000; in the data active = inhibition above about 58%; tested in S. cerevisiae
NCF1 inh = p47phox (human) inhibition; p47phox/p22phox peptide binding, fluorescence polarization, 2 h; inhibition, % at 24.7 µM; hit rate 0.53% among 220,000; P14598;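 active = inhibition above about 30%, limit read from the data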;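 note: 0% = p47phox with labelled peptide and 100% = labelled peptide alone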
Hck Nef HTS = human Hck-Nef kinase inhibition. P08631. Recombinant Hck-YEEI plus Nef, Z-Lyte FRET kinase assay. inhibition, % at 20 µM. hit rate 0.68% among 220,000. AID 463187;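 active = Hck-Nef kinase inhibition above about 50%, limit read from the data; inactive = inhibition below that limit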;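 note: 0% = DMSO with Hck plus Nef and 100% = Hck alone without Nef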
Target sequence (P08631 whole entry, looked up): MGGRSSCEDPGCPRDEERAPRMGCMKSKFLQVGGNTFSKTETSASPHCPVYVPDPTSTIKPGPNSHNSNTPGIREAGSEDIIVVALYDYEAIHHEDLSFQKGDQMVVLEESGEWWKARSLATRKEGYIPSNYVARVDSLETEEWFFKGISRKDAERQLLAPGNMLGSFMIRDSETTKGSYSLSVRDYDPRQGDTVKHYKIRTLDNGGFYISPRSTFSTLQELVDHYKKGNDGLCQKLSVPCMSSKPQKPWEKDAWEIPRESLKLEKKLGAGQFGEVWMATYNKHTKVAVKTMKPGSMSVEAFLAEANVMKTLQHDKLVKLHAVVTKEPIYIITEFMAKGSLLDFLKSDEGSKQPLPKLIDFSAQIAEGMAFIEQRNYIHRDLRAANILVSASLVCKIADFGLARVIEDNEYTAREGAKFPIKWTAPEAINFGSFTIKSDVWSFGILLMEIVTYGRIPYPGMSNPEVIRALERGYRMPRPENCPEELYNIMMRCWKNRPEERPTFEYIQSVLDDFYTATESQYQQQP
RAM inhibit = yeast RAM network inhibition. hit rate 1.8% among 190,000. inhibition, % at 50 µM. AID 868. S. cerevisiae dse1pr::URA3 reporter, 5-FOA growth OD615, 2 d; analog-sensitive cbk1-as2 kinase mutant strain;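 active = inhibition above a set limit, 3 SD over mean compound inhibition, cut at about 8.4% in these data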;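 note: 0% = DMSO-only wells with no growth and 100% = 10 µM 1-NA-PP1 full growth; inhibition rescues growth on 5-FOA so higher OD means more RAM inhibition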
Calb biofilm kill = mixtures killing C. albicans biofilm; C. albicans biofilm persisters + clotrimazole, fluorescence viability; primary screen in compound mixtures of four per well; inhibition, % at 7.6 µM; hit rate 0.02% among 120,000; AID 1242;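 active = inhibition above 30.3% in the primary screen of four-compound pools, then above 30% when the compound was retested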;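 note: compounds exposed to preformed 24 h biofilms for 48 h; 0% = untreated biofilm control and 100% = clotrimazole plus chlorhexidine kill blank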
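Incubation: 24 h biofilm formation, then 48 h compound exposure, 37 °C | Material: C. albicans biofilms | Buffer or medium: RPMI/MOPS medium, pH 7.0 | Measured by: 2-h Alamar Blue fluorescence, 535/590 nm excitation/emission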
Arbovirus inh = blocks arbovirus infection | arbovirus infection cell-based antiviral screen | inhibition, % at 10 µM | hit rate 0.37% among 200,000; in the data active = inhibition above about 30%
RAM 5-FOA = RAM network inhibition, efflux-deficient strain. max inhibition, %. S. cerevisiae efflux-deficient reporter strain, 5-FOA growth OD615, 2 days. AID 1305. 1,200 tested, under 10 active. shares compounds with RAM inhibit; call rule not given here;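 note: plate controls were vehicle for no effect and reference inhibitor for full effect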
* marks the source's active call; other numbers are inactive results; / = no result given. A selection: hits, their analogues and other compounds. The true share with any hit is near 4.6%.

SMILES | WT yeast gro inh | NCF1 inh | Hck Nef HTS | RAM inhibit | Calb biofilm kill | Arbovirus inh | RAM 5-FOA
Cc1ccc(NC(=O)CNC(=O)c2cccs2)cc1S(=O)(=O)Nc1ccc(Cl)cc1 | -1 | -27 | 2 | 12* | 9 | -12 | 2
CCOC(=O)c1c(NC(=O)c2ccco2)sc2c1CCCC2 | 8 | -14 | 4 | 1 | / | -2 | /
O=C(/C=C\c1ccco1)Nc1cc([N+](=O)[O-])ccc1F | -14 | -3 | 1 | 2 | 13 | -13 | /
Cc1ccc(NC(=O)CNc2ccc(N3CCOCC3)cc2)cc1S(=O)(=O)N(C)C | -7 | -9 | 20 | 1 | 15 | 1 | /
CCC(=O)NNc1nc2c(C)c(C)ccc2s1 | 3 | 2 | 22 | 3 | 23 | -13 | /
CN1/C(=C\C=C2/C(=O)Oc3ccccc3C2=O)C(C)(C)c2ccccc21 | -3 | -267 | 3 | 21* | 14 | -8 | 10
CCOC(=O)c1cc(-c2ccccc2)sc1NC(=O)C(C)OC(=O)c1cccnc1OCC (centres undefined) | -8 | -8 | 2 | 12* | 5 | -13 | 6
CSc1nc(NCc2ccco2)c2sc3nc(C(C)C)c4c(c3c2n1)CC(C)(C)OC4 | 0 | -55 | 0 | 3 | / | -13 | /
Cc1ccc(CN2CCSc3ccc(C(=O)NCc4ccco4)cc32)cc1 | 33 | -2 | 32 | 14* | 0 | -27 | 2
O=C1CC(c2cccs2)Cc2nc(NCC3CCCO3)ncc21 (centres undefined) | 8 | -8 | 1 | 0 | / | -6 | /
O=C(NCC1CC1)[C@@H]1C[C@H]1[C@@H](NP(=O)(c1ccccc1)c1ccccc1)c1ccccc1 | -7 | 17 | -5 | 2 | -9 | -7 | /
COc1ccc(COc2ccsc2C(=O)Nc2ccc(Cl)c(Cl)c2)cc1 | 8 | -12 | 3 | 14* | / | -13 | 2
Cc1cccc(OC2CCN(Cc3nc(CC4CC4)no3)CC2)c1 | 6 | -5 | -11 | -1 | -11 | 11 | /
O=c1c(-c2nnc(SCc3ccc(Cl)cc3Cl)o2)cccn1Cc1ccccc1 | 50 | -13 | 7 | 12* | / | -17 | 1
CCCOc1c(Cl)cc(C(=O)NC)cc1OC | -12 | -6 | -11 | 1 | 11 | 0 | /
COC(=O)c1c(NC(=O)c2ccccc2)sc(Cc2ccccc2)c1C | 68* | -21 | 2 | 12* | / | -6 | 6
CC(C)(C)NC(=O)c1cccc(NC(=O)CSc2ccc(Cl)cc2)c1 | 0 | -11 | 2 | 5 | 9 | -7 | /
COc1ccc(N(C)S(=O)(=O)c2cccc(C(=O)NCC3CCCCC3)c2)cc1 | 25 | -10 | 10 | 13* | 13 | -2 | 2
CCN(CC)S(=O)(=O)c1ccc(N2CCN(c3cccc(OC)c3)CC2)c([N+](=O)[O-])c1 | -17 | -9 | -22 | 13* | 12 | 7 | 5
CCOC(=O)Cc1csc(NC(=O)NC2(C(F)(F)F)Oc3ccccc3O2)n1 | 7 | -8 | 0 | 14* | / | -8 | 1
CC(NC(=O)Nc1ccc([N+](=O)[O-])cc1)C(c1cccs1)N1CCCC1 (centres undefined) | -16 | -9 | -13 | 1 | 8 | -1 | /
CCCCNC(=S)N(C)/N=C/c1ccc(OCC(=O)Nc2ccc(OC)cc2)c(OC)c1 | 16 | -4 | 0 | 15* | 17 | -3 | 3
Cc1ccc(NC(=O)COC(=O)COc2ccc(Cl)cc2C)c([N+](=O)[O-])c1 | -33 | -20 | 3 | 12* | 13 | -2 | 1
CCN(CC)S(=O)(=O)c1cc(C(=O)OCC(=O)Nc2cccc(Br)c2)ccc1F | 3 | -17 | -2 | 15* | 1 | -2 | 2
CC(OC(=O)c1ccccc1NS(=O)(=O)c1cccc(C(F)(F)F)c1)C(=O)N(C)Cc1ccccc1 (centres undefined) | 29 | -3 | -1 | 13* | 25 | -2 | 2
SMILES | WT yeast gro inh | NCF1 inh | Hck Nef HTS | RAM inhibit | Calb biofilm kill | Arbovirus inh | RAM 5-FOA
O=C(c1cccs1)N1CCN(Cc2ccccc2[N+](=O)[O-])CC1 | -5 | -1 | 3 | 0 | -8 | -1 | /
CCC(=O)Nc1ccccc1C(=O)OCc1ccc(C(=O)c2ccccc2)cc1 | 1 | -10 | 0 | 12* | / | -6 | 3
COc1ccc2cc3c(N)nn(C(=O)Cc4ccccc4OC)c3nc2c1 | 9 | -14 | 15 | 3 | / | -6 | /
CC(=O)c1ccc(OCc2ccc(Oc3c(Cl)cccc3[N+](=O)[O-])cc2)cc1 | 13 | -10 | 1 | 13* | 16 | 0 | 1
CC(=O)N(Cc1cc(=O)[nH]c2ccccc12)c1ccccc1 | 18 | -10 | 1 | 1 | / | 5 | /
O=C(CCc1ccc(CCC(=O)c2cccs2)s1)c1cccs1 | -27 | -42 | -1 | 17* | / | -5 | 4
Cc1cccc(CSc2nc3sc(C)c(C)c3c(=O)n2Cc2ccco2)c1 | -3 | -3 | -23 | 22* | / | 23 | 5
Cc1ccc(-c2cc(C(=O)N/N=C/c3c[nH]c4ccccc34)n[nH]2)o1 | -3 | -51 | 5 | -1 | 12 | 10 | /
O=C(c1cc2c(=O)n3ccccc3nc2s1)N1CCOCC1 | 21 | / | -1 | 1 | / | 8 | /
Cc1ccc(SCCNC(=O)c2ccc(C)c(S(=O)(=O)Nc3cccc(C)c3)c2)cc1 | 31 | -10 | -2 | 16* | / | -29 | 6
CN(C)c1ccnc(Nc2ccccc2)c1C#N | 3 | 1 | -26 | 1 | 12 | -2 | /
O=C(CSc1ccc(Br)cc1)Nc1ccccc1Oc1ccccc1 | -7 | -12 | -3 | 11* | 4 | -4 | 2
O=C(COC(=O)C1(c2ccc(F)cc2)CCCC1)Nc1ncc(C(F)(F)F)cc1Cl | 56 | -22 | 1 | 7 | 10 | 6 | /
COc1cccc(/C=C/C(=O)OCC(=O)Nc2cc(C(F)(F)F)ccc2Cl)c1 | 3 | -3 | 2 | 12* | 8 | -3 | 1
C#CCOCCOCCOCCNc1nc(N2CCOCC2)nc(N2CCN(C(=O)[C@H]([C@@H](C)CC)n3cc([C@@H](N)CC(C)C)nn3)CC2)n1 | -8 | -10 | 1 | 0 | 13 | 1 | /
O=C(CN1C(=O)c2ccccc2C1=O)N1CCN(C2c3ccccc3-c3ccccc32)CC1 | 32 | 9 | 2 | 1 | 6 | 9 | /
COc1ccc(-c2nnc(SC(C)C(=O)Nc3cccc(Cl)c3)o2)cc1 (centres undefined) | 33 | -6 | -1 | 15* | / | 4 | 2
Brc1ccc(-c2csc(-c3ccncc3)n2)cc1 | 17 | 1 | 3 | 3 | -5 | 2 | /
CC(C)CC(=O)NC(=S)Nc1nc(-c2ccccc2)cs1 | 3 | -7 | 2 | 13* | 8 | 6 | 2
COc1ccc(N2CCN(Cc3nc4ccccc4n3C)CC2)cc1 | 10 | -11 | 3 | 4 | 5 | 9 | /
